High-throughput results as filed in PubChem.
The list is not random: actives were taken first. Their share in the collection is about 5.6%.
CHOP inh: blocks CHOP induction under ER stress; CHO-K1 CHOP-promoter luciferase, tunicamycin-induced, 15-18 h; inhibition, % at 10 µM; 220,000 compounds, 3.8% hits; AID 2732;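 active means compounds that reduced the stress-induced luciferase reporter signal by more than about 70% of percent inhibition, limit read from the data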;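 further: 0% = tunicamycin plus vehicle and 100% = wells without tunicamycin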
MPTP block: inhibitors of mitochondrial permeability transition pore; isolated mouse mitochondria, Ca2+ swelling absorbance, 30 min; inhibition, % at 10 µM; 360,000 compounds, 1.4% hits; AID 602449;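 active means inhibition of 50% or more, scaled per plate between neutral and stimulator controls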;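 further: 0% = DMSO wells given calcium and 100% = 1 mM EGTA wells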
aDG glyco act: alpha-DG glycosylation activation; Pro5-aDG cells, alpha-DG glycosylation AlphaScreen (IIH6); 0% Pro5, 100% B10-LARGE cell signal; activation, % at 10 µM; 360,000 compounds, 0.22% hits;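 active means activation of at least 8% versus controls, or a plate z-score of at least 8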;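 further: Pro5 are CHO cells carrying HIG-tagged alpha-DG that lacks glycosylation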
XBP1 UPR activ: activators of adaptive arm of unfolded protein response (XBP1). CHO-XBP1 luciferase reporter, IRE1-XBP1 UPR activation, luminescence; percent of tunicamycin response, DMSO as zero. activation, % at 20 µM. 330,000 compounds, 0.33% hits;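 active means versus positive control, 20 µM dose yields 30% or more activation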;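 further: 100% = tunicamycin at 10 µg/mL and 0% = DMSO only wells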
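Assay system: CHO-XBP1 luciferase reporter cells; Schedule: 6 h treatment, 37 °C; Detection: glow luminescence from Steady-Glo reagent; Benchmarks: high control tunicamycin 10 µg/mL final, low control DMSO vehicle only.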
NR3A LBD binder: modulates the human NR3A ligand-binding domain | Tm shift relative to glycine control, % at 25 µM | 340,000 compounds, 2.5% hits | NR3A LBD differential scanning fluorimetry, Tm shift; 0% = protein alone, 100% = glycine-bound protein;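 active means melting temperature shift of at least 10% of the positive control shift, at one fixed dose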
CHOP UPR activ: activators of apoptotic arm of unfolded protein response (CHOP); CHO-CHOP luciferase reporter, UPR activation, luminescence; percent of tunicamycin response over DMSO baseline; activation, % at 10 µM; 330,000 compounds, 0.34% hits;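 active means at 10 µM dose, activation of 40% or more, normalized to positive control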;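 further: 100% = tunicamycin at 10 µg/mL and 0% = DMSO alone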
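Assay system: CHO cells with stable CHOP pathway luciferase reporter; Buffer or medium: F12 plus 10% serum; Times: 16-18 h cell attachment, then 6 h compound exposure, 37 °C; Signal: luciferase luminescence; Read-out basis: percent activation relative to tunicamycin control; Control set: tunicamycin high control, DMSO low control.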
Active calls of the source: *; x = not tested or not shown.

SMILES	CHOP inh	MPTP block	aDG glyco act	XBP1 UPR activ	NR3A LBD binder	CHOP UPR activ
O=C(NC(=S)Nc1cc(C(F)(F)F)ccc1Cl)c1ccccc1	89*	-2	0	-1	-6	0
COc1cc(NC(=O)COc2ccc3c(C)cc(=O)oc3c2C)cc(OC)c1OC	x	1	0	-2	14*	-1
CCn1ncc(/C=C2/SC(=S)NC2=O)c1C	-23	1	0	-1	12*	2
O=C(Cn1c(/C=C/c2ccccc2)nc2ccccc21)Nc1ccc(F)cc1	31	42	0	-1	14*	8
Cc1nc(NCCNC(=O)c2ccco2)c2c(C)c(C)sc2n1	39	-4	1	1	14*	3
c1ccc(-c2csc3ncnc(NCCCN4CCOCC4)c23)cc1	6	6	0	8	1	1
O=C(N=Nc1c(O)[nH]c2ccccc12)c1cc(-c2cccs2)[nH]n1	-22	1	0	1	22*	2
CCSc1nnc(NC(=O)c2ccc(S(=O)(=O)N(C)C)cc2)s1	-8	0	-1	-1	2	2
C#CCOCCOCCOCCNc1nc(N2CCN(C(=O)CCCCCCCCCCNC(=O)[C@H]([C@@H](C)CC)n3cc(CCCCCN)nn3)CC2)nc(N2CCN(C(=O)CCCCCCCCCCNC(=O)[C@@H]([C@H](C)O)n3cc(C)nn3)CC2)n1	x	-12	0	18	17*	3
Cc1cccc(C)c1Nc1nnc(SCc2nc3ccccc3c(=O)[nH]2)s1	27	1	0	2	32*	-1
C#CCOCCOCCOCCNc1nc(N2CCN(C(=O)CCCCCCCCCCNC(=O)Cn3cc(C[C@@H](C)O)nn3)CC2)nc(N2CCN(C(=O)CCCCCCCCCCNC(=O)[C@H](CCCCN)n3cc(C[C@@H](C)CC)nn3)CC2)n1	x	-9	0	5	13*	1
CCc1nc(SCC(=O)Nc2c(C)nn(C)c2C)c2cnn(-c3ccccc3)c2n1	90*	x	x	x	x	x
Cc1c(C(=O)Nc2cccc([N+](=O)[O-])c2)cnn1-c1ccccc1	x	0	0	3	-4	5
CC(C)Oc1ccc(/C=N/NC(=O)C(CSCc2ccccc2)NC(=O)c2ccc([N+](=O)[O-])cc2)cc1 (centres undefined)	76*	11	0	0	-1	3
O=C(N/N=C/c1ccccc1)c1c(O)c2ccccc2[nH]c1=O	78*	3	0	0	2	3
COc1ccc(-c2ccc(SCC(=O)NC3CCCCC3)nn2)cc1OC	x	1	0	5	0	3
Nc1ccc(-c2nc(-c3ccccc3)nc3ccccc23)cc1	x	4	1	0	7	2
COc1ccccc1C/C(N)=N/OC(=O)c1ccco1	-10	-1	0	-2	-2	1
CSc1ncccc1C(=O)Nc1cccc(S(=O)(=O)N(C)c2ccccc2)c1	x	1	0	-3	-6	0
O=C(N/N=C/c1cc(Br)ccc1O)C(=O)Nc1ccccc1OC(F)(F)C(F)F	77*	4	1	x	6	x
O=CN/C=C/c1cccc(O)c1	x	-1	0	x	14*	x
CC(C)c1cc(CNC(=O)C2CCC(=O)N(CCc3ccc(Cl)cc3)C2)on1 (centres undefined)	x	0	0	0	2	0
CCOc1ccc(-c2nnc(SCC(=O)O)n2Cc2ccccc2)cc1	x	1	0	-2	-2	5
O=C(Nc1ccc2c(c1)oc1ccccc12)c1ccc(Br)o1	30	0	0	-1	29*	7
CN(C)C(=O)Nc1ccc(Cl)c(Cl)c1	x	-1	0	x	x	x
SMILES	CHOP inh	MPTP block	aDG glyco act	XBP1 UPR activ	NR3A LBD binder	CHOP UPR activ
O=C(CNc1cccc2ccccc12)N/N=C/c1ccc(OC(=O)/C=C/c2ccco2)cc1	49	4	0	x	6	x
O=C(Cc1cc2ccccc2o1)NCc1ccc(F)cc1	x	1	0	-2	0	2
CC1=Nc2ccccc2/C1=C\c1nc(-c2ccccc2)oc1O	29	6	0	3	10*	4
Cc1ccccc1S(=O)(=O)NC(=O)C1(C)CCN1C(=O)COc1ccc(Cl)cc1 (centres undefined)	x	1	0	x	x	x
OC1(c2ccccc2F)CCN(Cc2nnnn2Cc2ccc(F)cc2)CC1	13	0	0	-2	1	1
CCOc1ccc(C(C)C)cc1S(=O)(=O)Nc1ccc(Cl)cn1	50	-2	0	-4	12*	2
COc1ccc(NC(=O)c2ccc(CNS(=O)(=O)c3cccc(OC)c3)cc2)cc1	-4	-7	0	0	-10	0
